Data set [1] relates to A549. Kind of data set: Cytotoxicity against human A549 cells assessed as inhibition of cell growth after 72 hrs by MTS assay. It is filed as functional, cell-based. The conditions noted are these: A549, 72 h. In outline: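 A549 cells exposed to each peptide for 72 h; growth read by MTS assay. IC50 taken as the concentration giving 50% growth inhibition, n = 3.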
Data set [2] in a line: Permeability of the compound in pH 7.4 phosphate buffer solution after 4 hrs by LC-MS/MS based PAMPA assay. It is filed as ADME. The conditions noted are these: read-out: permeability. The method, boiled down: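 PAMPA run at pH 7.4, under the in vitro bioassay conditions.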
(PAMPA measures passive passage across an artificial lipid membrane.)

Data set [3] can be described thus: Protein binding in 10% fetal bovine serum at 1 uM after 4 hrs in presence of cell culture medium by rapid equilibrium dialysis based LC-MS/MS analysis. Format: ADME, cell-free, Bos taurus. The conditions noted are these: cattle, 10% fetal bovine serum in cell culture medium; read-out: PB (converted). The method, boiled down: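 Peptides tested in cell culture medium supplemented with 10% (v/v) fetal bovine serum. The ratio of unbound peptide was determined.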

A word on the IC50: it is the point on the concentration scale where inhibition reaches its midpoint.

With `CCC[C@H](C)[C@H]1OC(=O)[C@H](C)N(C)C(=O)[C@H]([C@@H](C)CC)NC(=O)CN(C)C(=O)[C@@H](Cc2ccccc2)N(C)C(=O)[C@H](C)NC(=O)[C@@H]([C@@H](C)CC)OC(=O)/C(C)=C/C=C/[C@@H]1C`, in data set [1], the half-inhibitory concentration (IC50) was 28 nM. On the same count and under the same terms, in the case of `CCC[C@H](C)[C@H]1OC(=O)[C@H](C)N(C)C(=O)[C@@H]([C@@H](C)CC)NC(=O)CN(C)C(=O)[C@@H](Cc2ccccc2)N(C)C(=O)[C@H](C)NC(=O)[C@@H]([C@@H](C)CC)OC(=O)/C(C)=C/C[C@H](O)[C@@H]1C` it was 645 nM. Regarding `CCC[C@H](C)[C@@H](O)[C@@H](C)[C@@H]1C/C=C(\C)C(=O)O[C@H]([C@@H](C)CC)C(=O)N[C@@H](C)C(=O)N(C)[C@H](Cc2ccccc2)C(=O)N(C)CC(=O)N[C@@H]([C@@H](C)CC)C(=O)N(C)[C@@H](C)C(=O)O1`, the 50% inhibitory concentration (IC50) in data set [1] is 4.5 nM. Regarding `CCC[C@H](C)[C@H]1OC(=O)[C@H](C)N(C)C(=O)[C@H]([C@@H](C)CC)NC(=O)CNC(=O)[C@@H](Cc2ccccc2)N(C)C(=O)[C@H](C)NC(=O)[C@@H]([C@@H](C)CC)OC(=O)/C(C)=C/C[C@H](O)[C@@H]1C`, the IC50 in data set [1] turned out to be 31 nM. Further, the Papp at 4 h in data set [2] is greater than 1 ×10⁻⁶ cm/s. Regarding `CCC[C@H](C)[C@H]1OC(=O)[C@@H](C)N(C)C(=O)[C@H]([C@@H](C)CC)NC(=O)CN(C)C(=O)[C@@H](Cc2ccccc2)N(C)C(=O)[C@H](C)NC(=O)[C@@H]([C@@H](C)CC)OC(=O)/C(C)=C/C[C@H](O)[C@@H]1C`, the fraction unbound at 4 h, 1 µM in data set [3] is 0.145. For the same compound, the IC50 in data set [1] came to 1.9 nM. For the same compound, the Papp at 4 h in data set [2] is greater than 1 ×10⁻⁶ cm/s. As for `CCC[C@H](C)[C@H]1OC(=O)[C@H](C)N(C)C(=O)[C@H]([C@@H](C)CC)NC(=O)CCN(C)C(=O)[C@@H](Cc2ccccc2)N(C)C(=O)[C@H](C)NC(=O)[C@@H]([C@@H](C)CC)OC(=O)/C(C)=C/C[C@H](O)[C@@H]1C`, in data set [1], the 50% inhibitory concentration (IC50) worked out at 74 nM. Besides, the Papp at 4 h in data set [2] was greater than 1 ×10⁻⁶ cm/s.

Consider `CCC[C@H](C)[C@H]1OC(=O)[C@H](C)N(C)C(=O)[C@H]([C@@H](C)CC)NC(=O)CN(C)C(=O)[C@H](Cc2ccccc2)N(C)C(=O)[C@H](C)NC(=O)[C@@H]([C@@H](C)CC)OC(=O)/C(C)=C/C[C@H](O)[C@@H]1C`, for which the half-maximal inhibitory concentration (IC50) in data set [1] is 48 nM. Take `CCC[C@H](C)[C@H]1OC(=O)[C@H](C)N(C)C(=O)[C@H]([C@@H](C)CC)NC(=O)CN(C)C(=O)[C@@H](Cc2ccccc2)N(C)C(=O)[C@H](C)NC(=O)[C@@H]([C@@H](C)CC)OC(=O)/C(C)=C/C[C@H](O)[C@@H]1C`: in data set [3], the fraction unbound at 4 h, 1 µM is 0.241. Besides, the IC50 in data set [1] came to 4.2 nM. The Papp at 4 h in data set [2] is greater than 1 ×10⁻⁶ cm/s.

For the compound `CCC[C@H](C)[C@H]1OC(=O)[C@H](C)N(C)C(=O)[C@H]([C@@H](C)CC)NC(=O)CN(C)C(=O)[C@@H](Cc2ccccc2)NC(=O)[C@H](C)NC(=O)[C@@H]([C@@H](C)CC)OC(=O)/C(C)=C/C[C@H](O)[C@@H]1C`, in data set [1], the IC50 was 5.4 nM. Turning to `CCC[C@H](C)[C@H]1OC(=O)[C@H](C)N(C)C(=O)[C@H]([C@@H](C)CC)NC(=O)CN(C)C(=O)[C@@H](Cc2ccccc2)N(C)C(=O)[C@H](C)NC(=O)[C@@H]([C@@H](C)CC)OC(=O)/C(C)=C/C[C@H](OC)[C@@H]1C`, in data set [3], the fraction unbound at 4 h, 1 µM is 0.028. Also, the concentration for half-maximal inhibition (IC50) in data set [1] came to 4.3 nM. Further, the Papp at 4 h in data set [2] is greater than 1 ×10⁻⁶ cm/s. Regarding `CCC[C@H](C)[C@H]1OC(=O)[C@H](C)N(C)C(=O)[C@H]([C@@H](C)CC)NC(=O)CN(C)C(=O)[C@@H](Cc2ccccc2)N(C)C(=O)[C@@H](C)NC(=O)[C@@H]([C@@H](C)CC)OC(=O)/C(C)=C/C[C@H](O)[C@@H]1C`, the half-inhibitory concentration (IC50) in data set [1] was 1550 nM. Also, in data set [2], the Papp at 4 h was greater than 1 ×10⁻⁶ cm/s.

Values taken from ChEMBL document CHEMBL4145558, “Structure-Activity Relationship Study on Odoamide: Insights into the Bioactivities of Aurilide-Family Hybrid Peptide-Polyketides” (ACS Med Chem Lett, 2018).
